Consider 9 compounds from ChEMBL document CHEMBL1177835, “A note to the biological activity of benzoxazine derivatives containing the thioxo group” (Eur J Med Chem, 2010).

Values after ≈ are worked out from the molar mass of the structure shown.

Data set [1] deals with Mycobacterium kansasii. The data set is described as follows: Antimycobacterial activity against Mycobacterium kansasii 6509/96 after 14 days by microdilution method. Format: functional. Particulars: for MIC: 6509/96, 336 h. Summed up:
(§1)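 Dilution micromethod for MIC; compounds added to medium as DMSO solutions. Each strain also inoculated onto Löwenstein–Jensen medium to control inoculum sterility and growth. Strain 6509/96 is a clinical isolate; CNCTC strains from the Czech national type culture collection.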
Background: In broth dilution the organism is exposed to a series of concentrations in liquid medium.

Data set [2] relates to Mycobacterium avium. The data set is described as follows: Antimycobacterial activity against Mycobacterium avium CNCTC My 330/88 after 21 days by microdilution method. The format is functional. Particulars: CNCTC My 330/88, 504 h. Summed up: (§2)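 MIC determined by a dilution micromethod. Strains came from the Czech National Collection of Type Cultures, Prague. Compounds were added to the medium as DMSO solutions. Each inoculum was also plated in parallel on Löwenstein–Jensen medium to check its sterility and growth. The M. avium strain is identical with ATCC 25291 and resistant to INH.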

In data set [3] the test system is Mycobacterium avium. The data set is described as follows: Antimycobacterial activity against Mycobacterium avium CNCTC My 330/88 after 14 days by microdilution method. Format: functional. Particulars: CNCTC My 330/88, 336 h. Summed up:
as §2

A further data set has as its system K562. The data set is described as follows: Antiproliferative activity against human K562 cells after 72 hrs by celltiter-blue assay. The format is functional, cell-based. In short, it runs like this:
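K-562 grown in RPMI 1640 with ultraglutamine, gentamicin, 10% heat-inactivated FBS at 37 °C; about 10,000 cells/well. Compounds dissolved in DMSO and diluted in DMEM, incubated 72 h at 37 °C, 5% CO2. Viability read by CellTiter-Blue resazurin reduction. GI50 taken where the dose-response curve crosses 50% of untreated control.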
A general note: The colour change of resazurin is a common sign of viable cells or microbes.

The test system of data set [4] is Mycobacterium tuberculosis. As to the kind of experiment: Antimycobacterial activity against Mycobacterium tuberculosis CNCTC My 331/88 after 21 days by microdilution method. Format: functional. Particulars: CNCTC My 331/88, 504 h. In short, it runs like this: as §2
Data set [5] relates to Mycobacterium kansasii. As to the kind of experiment: Antimycobacterial activity against Mycobacterium kansasii CNCTC My 235/80 after 21 days by microdilution method. Format: functional. Particulars: CNCTC My 235/80, 504 h. Summed up:
as §1

The test system of data set [6] is Mycobacterium tuberculosis. The data set is described as follows: Antimycobacterial activity against Mycobacterium tuberculosis CNCTC My 331/88 after 14 days by microdilution method. Format: functional. Particulars: CNCTC My 331/88, 336 h. Summed up:
as §2

The next data set deals with HUVEC. The data set is described as follows: Antiproliferative activity against HUVEC after 72 hrs by using methylene blue staining. The format is cell-based. Particulars: human. Summed up:
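HUVEC in culture medium with ultraglutamine, gentamicin, 10% heat-inactivated FBS, 37 °C. Harvested in log phase by trypsinization; about 10,000 cells/well. Compounds in DMSO, diluted in DMEM, incubated 72 h at 37 °C, 5% CO2. Cells then glutaraldehyde-fixed, stained with 0.05% methylene blue for 15 min, eluted with 0.33 N HCl, OD 660 nm. GI50 taken at 50% intersection versus untreated control.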

Data set [7] relates to Mycobacterium kansasii. The data set is described as follows: Antimycobacterial activity against Mycobacterium kansasii 6509/96 after 21 days by microdilution method. Particulars: 6509/96, 504 h. Format: functional. In short, it runs like this: as §1
The next data set deals with HeLa. The data set is described as follows: Cytotoxicity against human HeLa cells after 72 hrs by using methylene blue staining. The format is functional, cell-based. In short, it runs like this: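 HeLa cells in RPMI 1640 with supplements, preincubated 48 h without compound. Compound dilutions were then applied to subconfluent monolayers for 72 h at 37 °C, 5% CO2. Cells were glutaraldehyde-fixed, stained with 0.05% methylene blue, eluted with 0.33 N HCl and read at OD 660 nm. CC50 taken at 50% intersection versus negative control.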

Data set [8] deals with Mycobacterium kansasii. The data set is described as follows: Antimycobacterial activity against Mycobacterium kansasii CNCTC My 235/80 after 14 days by microdilution method. The format is functional. Particulars: CNCTC My 235/80, 336 h. In short, it runs like this:
as §1

What is called MIC is the lowest concentration found to suppress growth.

As for `O=c1oc2ccccc2c(=S)n1Cc1ccc(Cl)c(Cl)c1`, the minimum inhibitory concentration (MIC) was 2 µM (≈ 0.676 µg/mL) against Mycobacterium kansasii [1]; 1 µM (≈ 0.338 µg/mL) against Mycobacterium avium [2]; 1 µM (≈ 0.338 µg/mL) in the data set on Mycobacterium avium [3]; 1 µM (≈ 0.338 µg/mL) in data set [4]; 4 µM (≈ 1.35 µg/mL) in the data set on Mycobacterium kansasii [5]; 1 µM (≈ 0.338 µg/mL) in data set [6]. The results for the minimum inhibitory concentration (MIC) against Mycobacterium kansasii [7] and with Mycobacterium kansasii [8] were 4 µM (≈ 1.35 µg/mL) and 2 µM (≈ 0.676 µg/mL), respectively. Further, the Activity result in the data set on K562, with HUVEC and in the data set with HeLa was “Toxic” in each case.
As for `S=c1oc2ccc(Br)cc2c(=S)n1Cc1ccc(Cl)c(Cl)c1`, the minimum inhibitory concentration (MIC) against Mycobacterium kansasii [1] was found to be 16 µM (≈ 6.93 µg/mL); with Mycobacterium avium [2] it was 16 µM (≈ 6.93 µg/mL); with Mycobacterium avium [3] it was 16 µM (≈ 6.93 µg/mL); in data set [4], 8 µM (≈ 3.47 µg/mL); in the data set on Mycobacterium kansasii [5] it was 32 µM (≈ 13.9 µg/mL); in data set [6], 4 µM (≈ 1.73 µg/mL). The MIC against Mycobacterium kansasii [7] is 32 µM (≈ 13.9 µg/mL); with Mycobacterium kansasii [8], 16 µM (≈ 6.93 µg/mL).
Take `O=c1oc2ccc(Cl)cc2c(=O)n1Cc1ccccc1`: the MIC is 125 µM (≈ 36 µg/mL) against Mycobacterium kansasii [1]; 62.5 µM (≈ 18 µg/mL) against Mycobacterium avium [2]; 32 µM (≈ 9.21 µg/mL) against Mycobacterium avium [3]; 125 µM (≈ 36 µg/mL) in data set [4]; 62.5 µM (≈ 18 µg/mL) with Mycobacterium kansasii [5]; 62.5 µM (≈ 18 µg/mL) in data set [6]. For the same compound, the results for the MIC in the data set on Mycobacterium kansasii [7] and against Mycobacterium kansasii [8] were 125 µM (≈ 36 µg/mL) and 32 µM (≈ 9.21 µg/mL), respectively. For the same compound, the Activity entry in the data set on K562, in the data set on HUVEC and in the data set on HeLa was “Toxic” throughout.
Regarding `O=c1oc2ccc(Cl)cc2c(=O)n1Cc1ccc(F)cc1`, the Activity entry in the data set with Mycobacterium kansasii [1], in the data set on K562, with HUVEC and with HeLa was “Toxic” each time. The MIC with Mycobacterium avium [2] came to 32 µM (≈ 9.78 µg/mL); against Mycobacterium avium [3] it was 32 µM (≈ 9.78 µg/mL); in data set [4], 32 µM (≈ 9.78 µg/mL); in the data set on Mycobacterium kansasii [5], 62.5 µM (≈ 19.1 µg/mL); in data set [6] it was 32 µM (≈ 9.78 µg/mL); with Mycobacterium kansasii [7], 125 µM (≈ 38.2 µg/mL). Moreover, 62.5 µM (≈ 19.1 µg/mL) was the least that counted as inhibitory in the data set with Mycobacterium kansasii [8] (MIC).
With `S=c1oc2ccccc2c(=S)n1Cc1ccccc1`, the MIC in the data set on Mycobacterium kansasii [1] was 1 µM (≈ 0.285 µg/mL); in the data set on Mycobacterium avium [2] it was 1 µM (≈ 0.285 µg/mL); against Mycobacterium avium [3] it was 1 µM (≈ 0.285 µg/mL); in data set [4], 1 µM (≈ 0.285 µg/mL); in the data set on Mycobacterium kansasii [5], 2 µM (≈ 0.571 µg/mL); in data set [6] it was 1 µM (≈ 0.285 µg/mL). Further, the MIC against Mycobacterium kansasii [7] and in the data set with Mycobacterium kansasii [8] was 2 µM (≈ 0.571 µg/mL) each time.
As to `Cc1ccc2oc(=O)n(Cc3ccccc3)c(=O)c2c1`, the minimal inhibitory concentration (MIC) against Mycobacterium kansasii [1] turned out to be 62.5 µM (≈ 16.7 µg/mL); in the data set with Mycobacterium avium [2], 62.5 µM (≈ 16.7 µg/mL); in the data set with Mycobacterium avium [3], 32 µM (≈ 8.55 µg/mL); in data set [4], 62.5 µM (≈ 16.7 µg/mL); in the data set on Mycobacterium kansasii [5] it was 62.5 µM (≈ 16.7 µg/mL); in data set [6] it was 32 µM (≈ 8.55 µg/mL). Further, the MIC was found to be 125 µM (≈ 33.4 µg/mL) in the data set with Mycobacterium kansasii [7] and 62.5 µM (≈ 16.7 µg/mL) against Mycobacterium kansasii [8]. The Activity result with K562, in the data set with HUVEC and with HeLa was “Toxic” each time.
Regarding `CO[C@H]1/C=C/O[C@@]2(C)Oc3c(C)c(O)c4c(O)c(c(/C=N/N5CCN(C)CC5)c(O)c4c3C2=O)NC(=O)/C(C)=C\C=C\[C@H](C)[C@H](O)[C@@H](C)[C@@H](O)[C@@H](C)[C@H](OC(C)=O)[C@@H]1C` [RIFAMPIN], the MIC against Mycobacterium kansasii [1] worked out at 0.125 µM (≈ 0.103 µg/mL); against Mycobacterium avium [2], 65 µM (≈ 53.5 µg/mL); against Mycobacterium avium [3], 16 µM (≈ 13.2 µg/mL); in data set [4], 0.5 µM (≈ 0.411 µg/mL); with Mycobacterium kansasii [5] it was 0.25 µM (≈ 0.206 µg/mL); in data set [6], 0.25 µM (≈ 0.206 µg/mL). Besides, the MIC with Mycobacterium kansasii [7] and with Mycobacterium kansasii [8] was 0.25 µM (≈ 0.206 µg/mL) each time.
On to `O=c1oc2ccccc2c(=S)n1Cc1ccccc1`, for which the MIC in the data set with Mycobacterium kansasii [1] stood at 4 µM (≈ 1.08 µg/mL); in the data set on Mycobacterium avium [2], 8 µM (≈ 2.15 µg/mL); in the data set on Mycobacterium avium [3] it was 8 µM (≈ 2.15 µg/mL); in [4], 2 µM (≈ 0.539 µg/mL); against Mycobacterium kansasii [5], 8 µM (≈ 2.15 µg/mL); in data set [6], 1 µM (≈ 0.269 µg/mL). Also, the MIC is 8 µM (≈ 2.15 µg/mL) with Mycobacterium kansasii [7] and 4 µM (≈ 1.08 µg/mL) in the data set on Mycobacterium kansasii [8]. Moreover, the Activity entry in the data set on K562, in the data set on HUVEC and in the data set with HeLa was “Toxic” each time.
On to `O=c1oc2ccccc2c(=O)n1Cc1ccccc1`, for which the MIC in the data set on Mycobacterium kansasii [1] worked out at 62.5 µM (≈ 15.8 µg/mL); against Mycobacterium avium [2], 62.5 µM (≈ 15.8 µg/mL); in the data set with Mycobacterium avium [3], 32 µM (≈ 8.1 µg/mL); in [4] it was 32 µM (≈ 8.1 µg/mL); in the data set with Mycobacterium kansasii [5] it was 62.5 µM (≈ 15.8 µg/mL); in data set [6], 32 µM (≈ 8.1 µg/mL). In addition, the MIC against Mycobacterium kansasii [7] and in the data set on Mycobacterium kansasii [8] was 62.5 µM (≈ 15.8 µg/mL) in each case. Besides, the Activity entry in the data set on K562, with HUVEC and in the data set on HeLa was “Toxic” each time.
